Data as given in paper PMC8201661 (Cell chemical biology, 2020).

What was measured:
RPMI 8226 cells [1] = test: Western blot for mono-/poly-Ub and PARP-1; type: cell-based, human; conditions: RPMI 8226 cells treated with various concentrations for 6 h
In short: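 RPMI 8226 cells (1,000,000/well) given a range of test-compound concentrations (1000x DMSO stock) or DMSO for 6 h. Lysis in RIPA with protease inhibitors (5 min, ice), then sonication and clearing at 17000 x g. Protein by BCA. After SDS-PAGE and PVDF wet transfer, membranes blocked in 5% milk/TBST and probed for PARP-1 (1:1,000 in 5% BSA/TBST), mono/poly-ubiquitin and α-tubulin as loading control.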

[2] = system: 20S proteasome subunits PSMB5, PSMB10, PSMA5, PSMB1, and PSMB2; test: In situ competitive LC-MS/MS pull-down with probe 20; type: cell-based, human; conditions: RPMI 8226 cells, 100 nM 1 for 6 hours, then 10 μM 20; LFQ, n = 6
In short: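 RPMI 8226 cells grown to confluence, then given fresh medium with 100 nM test compound (1000x DMSO stock) or DMSO for 6 h. Washed cells were sonicated in PBS. Lysate (2.32 mg/mL) got 10 μM alkyne probe, 1 h r.t. CuAAC used 30 μM biotin azide, 1 mM TCEP, 100 μM TBTA and 1 mM CuSO4 (1 h), then streptavidin enrichment and on-bead TCEP/iodoacetamide treatment. Trypsin digest, LC-MS/MS, LFQ ratios; n = 6 (3 biological × 2 technical).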

RPMI 8226 cells [3] = test: Cell toxicity, WST-1 assay, RPMI 8226; type: cell-based; conditions: Homo sapiens, RPMI-8226, 48 h, read-out: EC50 cytotoxicity, RPMI 8226
MM1.R cells = test: Cell toxicity, WST-1 assay, MM1.R; type: cell-based; conditions: Homo sapiens, MM.1R, 48 h, read-out: EC50 cytotoxicity, MM1.R
In short: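 MM1.R cells grown in RPMI-1640 with 10% FBS, non-essential amino acids and penicillin/streptomycin at 37 °C, 5% CO2. Cells exposed to a range of test-compound concentrations for 24 h or 48 h. Viability read by WST-1 per manufacturer's protocol as values relative to control, n = 3. EC50 fitted from concentration–response.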

MM1.R = conditions: read-out: Previously reported cytotoxicity, MM1.R; ref Hideshima et al., 2001; cited from earlier work
RPMI 8226 = conditions: cited from earlier work

**Q.** For `CC(C)CCCCC/C=C/C=C/C(=O)N[C@H](C(=O)N[C@H]1C[C@@H](O)CCNC(=O)/C=C/[C@H](C)NC1=O)[C@@H](C)O` [Compound 1, (2E,4E)-N-((2S,3R)-3-hydroxy-1-(((5S,8S,10S,E)-10-hydroxy-5-methyl-2,7-dioxo-1,6-diazacyclododec-3-en-8-yl)amino)-1-oxobutan-2-yl)-11-methyldodeca-2,4-dienamide], which “PARP-1 Western blot (apoptosis marker)” value (RPMI 8226 cells [1]) is on record?
**A.** PARP-1 cleavage

**Q.** What about the “Ubiquitinated proteins (mono-/poly-ubiquitin Western blot)” value (RPMI 8226 cells [1]) of the same compound?
**A.** concentration-dependent increase in ubiquitinated proteins

**Q.** And the “Competition of 20-enriched PSMB5, PSMB10, PSMA5, PSMB1 and PSMB2” value [2]?
**A.** > 50%

**Q.** And the EC50 (RPMI 8226 cells [3])?
**A.** 31 nM

**Q.** What about the EC50 (MM1.R cells) of the same compound?
**A.** 23 nM

**Q.** For `CC(C)C[C@H](NC(=O)[C@H](Cc1ccccc1)NC(=O)c1cnccn1)B(O)O` [bortezomib], which EC50 (MM1.R) is on record?
**A.** 3 nM

**Q.** Which EC50 (RPMI 8226) does the source give for `CC(C)C[C@H](NC(=O)[C@H](CCc1ccccc1)NC(=O)CN1CCOCC1)C(=O)N[C@@H](Cc1ccccc1)C(=O)N[C@@H](CC(C)C)C(=O)[C@@]1(C)CO1` [carfilzomib] here?
**A.** 5 nM
